Measured values published in ChEMBL document CHEMBL3085771, “Azetidinone-retinoid hybrids: synthesis and differentiative effects” (Eur J Med Chem, 2013).
The source made the active and inactive calls. No cut-off for these calls is given here.

Experiments:
[1] = Cytotoxicity against human SH-SY5Y cells assessed as doubling time at 7.5 uM after 24 to 72 hrs by trypan blue exclusion assay (reference value: 34.9 hrs); format: functional
[2] = test system: SH-SY5Y; assay: Cytotoxicity against human SH-SY5Y cells at 7.5 uM after 72 to 96 hrs by MTT assay; format: functional, cell-based
[3] = Cytotoxicity against human SH-SY5Y cells after 24 hrs by MTT assay
[4] = test system: SH-SY5Y; assay: Induction of cell differentiation in human SH-SY5Y cells assessed as neural-like differentiation at 7.5 uM after 6 days using beta3-tubulin and NF200 staining by microscopic analysis; format: functional, cell-based
Procedure, shortened: (§1)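 SH-SY5Y grown on BME-coated glass coverslips at 1×10⁴ cells/cm², treated from 24 h for 6 days, medium changed every 48 h. Controls were untreated cells and RA 10 microM. Cells fixed in 4% PFA, immunostained overnight at 4 °C for βIII-tubulin and NF200, and counterstained with Hoechst. Imaged at 20×; immunoreactive area normalized to cell number, mean ± SD.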

[5] = test system: SH-SY5Y; assay: Cytotoxicity against human SH-SY5Y cells assessed as doubling time at 7.5 uM after 24 to 96 hrs by trypan blue exclusion assay (reference value: 34.9 hrs); format: functional, cell-based
[6] = test system: SH-SY5Y; assay: Induction of cell differentiation in human SH-SY5Y cells assessed as neural-like differentiation at 10 uM after 6 days using beta3-tubulin and NF200 staining by microscopic analysis; format: functional, cell-based; procedure, shortened: as §1
[7] = test system: SH-SY5Y; assay: Cytotoxicity against human SH-SY5Y cells assessed as doubling time at 10 uM after 24 to 96 hrs by trypan blue exclusion assay (reference value: 34.9 hrs); format: functional, cell-based
[8] = Cytotoxicity against human SH-SY5Y cells assessed as doubling time at 10 uM after 24 to 72 hrs by trypan blue exclusion assay (reference value: 34.9 hrs); format: functional
[9] = test system: SH-SY5Y; assay: Cytotoxicity against human SH-SY5Y cells at 10 uM after 48 hrs by MTT assay; format: functional, cell-based
[10] = test system: SH-SY5Y; assay: Cytotoxicity against human SH-SY5Y cells at 10 uM after 72 to 96 hrs by MTT assay; format: functional, cell-based

SMILES | Time [1] [h] | Activity [2] | IC50 [3] [µM] | Activity [4] | Activity [5] | Activity [6] | Activity [7] | Time [8] [h] | Activity [9] | Activity [10]
CSN1C(=O)CC1CC/C=C/C(=O)Nc1ccccc1 (stereo not drawn) | 39 | Active | 10 | inactive | inactive |  |  |  |  | 
CC1=C(/C=C/C(C)=C/CNC(=O)/C=C2/CC(=O)N2)C(C)(C)CCC1 |  |  | 38 |  |  | Active | inactive | 39.78 | Active | Active
CC1=C(/C=C/C(C)=C/C=C/C(C)=C/C(=O)O)C(C)(C)CCC1 |  |  |  |  |  | Active |  |  |  | 
CC1=C(/C=C/C(C)=C\CNC(=O)/C=C2/CC(=O)N2)C(C)(C)CCC1 |  |  | 35 |  |  | Active | inactive | 51.25 | Active | Active
